# Published values from different studies.
# Each line is one published result; the experiments were not run side by side.
# Medium: plasma
SMILES,system,conditions,Tmax [h]
Cc1ccc(C(=O)Nc2ccc(CN3CCN(C)CC3)c(C(F)(F)F)c2)cc1C#Cc1cnc2[nH]ncc2c1,human,"oral, 40 mg, healthy volunteers",8
Cn1cc(Nc2nc(N)nc(-c3cccc(-n4ccc5cc(C6CC6)cc(F)c5c4=O)c3CO)n2)cn1,human,"oral, 300 mg, single dose, fasted, healthy volunteers",2
COc1ccc([C@@H](O)c2cc(-c3ncnc4cc(N5CCOCC5)ccc34)c(F)cc2Cl)nn1,human,"oral, 400 mg, single dose, patients",1.08
CN1CC[C@@H](c2c(O)cc(O)c3c(=O)cc(-c4ccc(C(F)(F)F)cc4Cl)oc23)[C@@H]1CO,human,"oral, 50 mg, patients",4.1
CC(C)n1c(Nc2cccnc2)nc2cnc(Nc3ccc(N4CCN(C)CC4)cc3)nc21,male human,"oral, 150 mg, single dose, healthy volunteers",1.5
CNC(=O)n1ccc2cc(Oc3ccnc(NC(=O)c4ccc(C5CCN(CCO)CC5)cc4)c3)c(OCCOC)cc21,human,"oral, 35 mg, single dose, fasted, healthy volunteers",3
NC(=S)NN=Cc1ncccc1N,human,"oral, 100 mg",0.9
Cl.[2H]C([2H])([2H])CC(=O)c1cnc(NC(=O)C2CC2)cc1Nc1cccc(-c2ncn(C([2H])([2H])[2H])n2)c1OC,human,"oral, 20 mg, multiple doses, once daily, fasted",2.1
NS(=O)(=O)OC[C@@H]1C[C@@H](n2ccc3c(N[C@H]4CCc5ccccc54)ncnc32)C[C@@H]1O,human,"intravenous, 15 mg/m², patients",1.13
